Activity calls are given as the source filed them. The calls are words filed in the database; no cut-off is given here.
Assays:
[1] = target: T1, beta-catenin-B-cell lymphoma 9 protein complex (Homo sapiens, UniProt P35222); assay: Competitive inhibition of wild type beta-catenin (unknown origin) expressed in Escherichia coli BL21 DE3 interaction with N-terminally biotinylated human BCL9 (350 to 375 residues) by alpha screen assay
T1 sequence (P35222 whole entry): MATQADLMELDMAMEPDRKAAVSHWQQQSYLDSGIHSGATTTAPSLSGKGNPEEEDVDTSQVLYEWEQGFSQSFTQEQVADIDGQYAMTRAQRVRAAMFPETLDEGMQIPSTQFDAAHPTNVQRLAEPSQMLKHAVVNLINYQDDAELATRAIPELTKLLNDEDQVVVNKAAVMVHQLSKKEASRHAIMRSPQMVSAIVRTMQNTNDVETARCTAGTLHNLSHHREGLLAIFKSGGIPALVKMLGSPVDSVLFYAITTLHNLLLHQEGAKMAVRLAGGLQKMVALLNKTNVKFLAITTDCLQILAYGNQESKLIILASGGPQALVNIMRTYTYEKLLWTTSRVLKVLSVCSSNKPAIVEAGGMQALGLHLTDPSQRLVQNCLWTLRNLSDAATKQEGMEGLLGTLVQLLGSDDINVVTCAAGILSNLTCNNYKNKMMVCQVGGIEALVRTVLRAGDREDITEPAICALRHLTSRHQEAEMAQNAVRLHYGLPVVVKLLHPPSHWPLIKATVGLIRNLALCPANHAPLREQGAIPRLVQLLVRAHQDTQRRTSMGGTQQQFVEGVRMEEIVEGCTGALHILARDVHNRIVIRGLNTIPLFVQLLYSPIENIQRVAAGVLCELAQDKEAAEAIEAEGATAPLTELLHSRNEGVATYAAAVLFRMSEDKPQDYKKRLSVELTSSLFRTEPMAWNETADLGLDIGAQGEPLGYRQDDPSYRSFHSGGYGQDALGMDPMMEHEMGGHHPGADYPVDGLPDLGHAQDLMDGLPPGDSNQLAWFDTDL
T1 sequence (O00512 whole entry): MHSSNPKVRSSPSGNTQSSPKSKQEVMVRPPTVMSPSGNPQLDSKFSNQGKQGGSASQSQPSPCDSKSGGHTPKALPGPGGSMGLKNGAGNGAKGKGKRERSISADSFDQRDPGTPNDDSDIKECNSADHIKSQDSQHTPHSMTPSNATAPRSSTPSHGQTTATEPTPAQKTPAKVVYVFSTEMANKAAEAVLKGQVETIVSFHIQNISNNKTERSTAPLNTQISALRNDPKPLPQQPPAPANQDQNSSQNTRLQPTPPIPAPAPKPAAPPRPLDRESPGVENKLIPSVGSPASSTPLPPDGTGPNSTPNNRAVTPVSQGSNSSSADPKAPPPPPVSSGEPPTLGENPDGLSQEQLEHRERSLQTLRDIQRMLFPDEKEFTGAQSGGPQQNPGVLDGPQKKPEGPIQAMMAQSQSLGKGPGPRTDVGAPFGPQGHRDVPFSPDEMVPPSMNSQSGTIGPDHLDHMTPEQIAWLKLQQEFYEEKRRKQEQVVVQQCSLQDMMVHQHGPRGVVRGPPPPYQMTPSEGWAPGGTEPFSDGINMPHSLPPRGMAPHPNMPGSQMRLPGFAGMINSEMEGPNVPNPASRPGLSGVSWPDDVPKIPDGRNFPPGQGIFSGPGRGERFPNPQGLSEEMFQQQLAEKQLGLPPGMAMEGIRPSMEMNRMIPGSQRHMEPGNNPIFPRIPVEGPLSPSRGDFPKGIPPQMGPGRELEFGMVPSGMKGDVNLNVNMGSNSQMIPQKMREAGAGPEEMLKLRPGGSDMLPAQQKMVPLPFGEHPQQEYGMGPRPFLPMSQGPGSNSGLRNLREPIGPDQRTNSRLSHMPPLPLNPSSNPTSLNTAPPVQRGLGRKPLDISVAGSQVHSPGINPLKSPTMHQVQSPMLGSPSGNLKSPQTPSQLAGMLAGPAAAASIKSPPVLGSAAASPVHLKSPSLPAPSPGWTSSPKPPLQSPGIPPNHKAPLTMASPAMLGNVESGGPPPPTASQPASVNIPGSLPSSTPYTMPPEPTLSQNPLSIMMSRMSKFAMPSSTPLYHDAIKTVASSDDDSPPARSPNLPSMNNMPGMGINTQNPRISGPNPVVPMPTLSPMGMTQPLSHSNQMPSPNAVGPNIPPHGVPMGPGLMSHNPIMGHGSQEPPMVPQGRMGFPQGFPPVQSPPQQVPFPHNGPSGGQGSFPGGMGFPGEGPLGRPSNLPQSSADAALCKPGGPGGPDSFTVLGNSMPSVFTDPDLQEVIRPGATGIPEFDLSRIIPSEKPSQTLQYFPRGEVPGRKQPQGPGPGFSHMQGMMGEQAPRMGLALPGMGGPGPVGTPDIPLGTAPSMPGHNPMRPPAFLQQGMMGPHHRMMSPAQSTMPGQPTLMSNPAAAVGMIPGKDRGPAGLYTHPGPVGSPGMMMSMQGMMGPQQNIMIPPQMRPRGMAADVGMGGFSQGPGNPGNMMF
How it was run: (§1)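 Competitive AlphaScreen binding assays run in parallel against wild-type β-catenin, one with the BCL9 partner and one with the E-cadherin partner; data given as mean ± standard deviation, n = 3.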

[2] = Selectivity ratio of IC50 for human HEK293 cells to IC50 for human HCT116 cells; type: ADME, cell-based; conditions: HEK293 cells versus HCT116 cells, read-out: Ratio IC50
[3] = Cytotoxicity against Wnt-activated human HCT116 cells assessed as reduction in cell viability after 72 hrs by MTS assay; type: functional, cell-based; conditions: HCT-116, 72 h
HEK293 = assay: Cytotoxicity against HEK293 cells assessed as reduction in cell viability after 72 hrs by MTS assay; type: cell-based; conditions: Homo sapiens, HEK293, 72 h
[4] = Selectivity ratio of IC50 for HEK293 cells to IC50 for human SW480 cells; type: ADME, cell-based; conditions: HEK293 cells versus SW480 cells, read-out: Ratio IC50
[5] = target: T2, Catenin beta-1 (Homo sapiens) (UniProt P35222); assay: Inhibition of beta-catenin (unknown origin) expressed in HEK293 cells after 24 hrs by topflash dual luciferase reporter gene assay; type: cell-based
T2 sequence (whole entry): T1 sequence (P35222 whole entry)
How it was run: (§2)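 HEK293 cells transfected with pcDNA3.1−β-catenin; TOPFlash reporter carries wild-type Tcf binding sites and FOPFlash carries mutant Tcf sites; luciferase activity read across a dose series; mean ± standard deviation, n = 2.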

A549 [6] = assay: Cytotoxicity against Wnt-signaling latent human A549 cells assessed as reduction in cell viability after 72 hrs by MTS assay; type: functional, cell-based; conditions: A549, 72 h
A549 [7] = assay: Selectivity ratio of IC50 for human A549 cells to IC50 for human SW480 cells; type: functional
SW480 = assay: Cytotoxicity against Wnt-activated human SW480 cells assessed as reduction in cell viability after 72 hrs by MTS assay; type: functional, cell-based; conditions: SW480, 72 h
A549 [8] = assay: Selectivity ratio of IC50 for human A549 cells to IC50 for human HCT116 cells; type: functional
[9] = Competitive inhibition of N-terminally fluorescein-labeled human BCL9 (350 to 375 residues) interaction with beta-catenin E155A mutant (138 to 686 residues) (unknown origin) expressed in Escherichia coli BL21 DE3 after 3 hrs by fluorescence polarization assay
[10] = Competitive inhibition of N-terminally fluorescein-labeled human BCL9 (350 to 375 residues) interaction with beta-catenin D145A/E155A double mutant (138 to 686 residues) (unknown origin) expressed in Escherichia coli BL21 DE3 after 3 hrs by fluorescence polarization assay
[11] = target: T2, Catenin beta-1 (Homo sapiens); assay: Inhibition of beta-catenin (unknown origin) expressed in HEK293 cells up to 100 uM after 24 hrs by fopflash dual luciferase reporter gene assay; type: cell-based; how it was run: as §2
[12] = target: Cadherin-1/Transcription factor 7-like 2 (Homo sapiens, UniProt P12830+Q9NQB0); assay: Competitive inhibition of wild type beta-catenin (unknown origin) expressed in Escherichia coli BL21 DE3 interaction with N-terminally biotinylated human E-cadherin (824 to 887 residues) by alpha screen assay; how it was run: as §1
[13] = Competitive inhibition of N-terminally fluorescein-labeled human BCL9 (350 to 375 residues) interaction with beta-catenin D145A mutant (138 to 686 residues) (unknown origin) expressed in Escherichia coli BL21 DE3 after 3 hrs by fluorescence polarization assay
Homo sapiens = species: Homo sapiens; assay: Selectivity ratio of Ki for wild type beta-catenin (unknown origin)/ N-terminally biotinylated human BCL9 (350 to 375 residues) interaction to Ki for wild type beta-catenin (unknown origin)/N-terminally biotinylated human E-cadherin (824 to 887 residues) interaction

Cadherin-1/Transcription factor 7-like 2, sequence (Q9NQB0 whole entry, the tested form may be a part): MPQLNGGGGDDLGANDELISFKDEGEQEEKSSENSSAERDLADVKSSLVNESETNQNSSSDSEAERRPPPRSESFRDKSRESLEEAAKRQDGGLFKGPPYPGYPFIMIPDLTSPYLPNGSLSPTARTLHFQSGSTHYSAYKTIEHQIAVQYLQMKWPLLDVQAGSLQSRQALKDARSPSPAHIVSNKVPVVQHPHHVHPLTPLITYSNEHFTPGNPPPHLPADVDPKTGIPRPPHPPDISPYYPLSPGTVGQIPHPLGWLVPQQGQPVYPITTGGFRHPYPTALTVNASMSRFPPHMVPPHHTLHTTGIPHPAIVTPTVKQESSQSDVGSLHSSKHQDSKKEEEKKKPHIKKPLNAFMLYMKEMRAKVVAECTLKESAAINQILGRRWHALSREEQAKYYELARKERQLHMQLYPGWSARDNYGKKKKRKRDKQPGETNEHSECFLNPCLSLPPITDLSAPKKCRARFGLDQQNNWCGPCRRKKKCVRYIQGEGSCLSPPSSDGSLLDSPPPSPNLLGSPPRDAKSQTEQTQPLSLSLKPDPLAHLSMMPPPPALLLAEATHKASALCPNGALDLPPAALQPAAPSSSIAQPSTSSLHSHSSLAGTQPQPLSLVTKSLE
Cadherin-1/Transcription factor 7-like 2, sequence (P12830 whole entry, the tested form may be a part): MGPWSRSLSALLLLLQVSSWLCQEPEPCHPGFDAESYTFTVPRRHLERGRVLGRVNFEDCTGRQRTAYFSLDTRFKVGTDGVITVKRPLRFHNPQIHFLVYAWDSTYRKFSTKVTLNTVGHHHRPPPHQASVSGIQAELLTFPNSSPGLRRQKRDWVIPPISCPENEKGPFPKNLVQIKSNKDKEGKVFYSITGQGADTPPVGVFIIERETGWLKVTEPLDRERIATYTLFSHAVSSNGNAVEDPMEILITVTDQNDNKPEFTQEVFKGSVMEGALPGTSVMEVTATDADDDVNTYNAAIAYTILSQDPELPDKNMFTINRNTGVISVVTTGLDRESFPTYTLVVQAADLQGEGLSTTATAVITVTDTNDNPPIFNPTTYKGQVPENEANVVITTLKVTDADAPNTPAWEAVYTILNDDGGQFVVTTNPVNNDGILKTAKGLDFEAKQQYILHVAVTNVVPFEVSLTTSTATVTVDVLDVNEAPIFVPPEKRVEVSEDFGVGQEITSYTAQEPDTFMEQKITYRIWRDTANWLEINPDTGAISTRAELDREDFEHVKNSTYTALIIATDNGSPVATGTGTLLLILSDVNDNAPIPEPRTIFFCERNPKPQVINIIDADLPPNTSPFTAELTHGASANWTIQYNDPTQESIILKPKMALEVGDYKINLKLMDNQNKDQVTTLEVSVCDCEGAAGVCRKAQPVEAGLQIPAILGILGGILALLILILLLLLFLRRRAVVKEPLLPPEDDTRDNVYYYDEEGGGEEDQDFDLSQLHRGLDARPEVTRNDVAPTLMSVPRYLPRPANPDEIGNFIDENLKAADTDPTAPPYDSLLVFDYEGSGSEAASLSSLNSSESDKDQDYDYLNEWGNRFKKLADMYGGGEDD

For NCCc1cc(F)cc(C(=O)N2CCN(C(=O)c3cnc(O[C@H]4CCNC4)c(-c4ccc(F)cc4)c3)CC2)c1, the Ki [1] was over 500 µM.
O=C(c1cc(F)cc(N2CCNCC2)c1)N1CCN(C(=O)c2ccc(O[C@H]3CCNC3)c(C3CCCC3)c2)CC1 gave a Ki [1] of 53 µM.
Molecule O=C(c1cc(F)cc(C2CCNCC2)c1)N1CCN(C(=O)c2ccc(O[C@H]3CCNC3)c(-c3ccc(F)cc3)c2)CC1 has a Ki [1] of 20 µM.
In the case of Cl.Cl.O=C(c1cc(F)cc(N2CCNCC2)c1)N1CCN(C(=O)c2ccc(O[C@H]3CCNC3)c(C3CCC(C(F)(F)F)CC3)c2)CC1 (stereo partly specified), the selectivity ratio [2] is reported as 3, the IC50 [3] is reported as 39 µM and the IC50 (HEK293) is reported as 130 µM. For the same molecule, the selectivity ratio [4] was 3, the inhibition [5] was “Dose-dependent effect” and the IC50 (A549 [6]) was over 400 µM. For the same molecule, the Ki [1] was 16 µM, the “Ratio IC50” value (A549 [7]) was over 10 and the IC50 (SW480) was 44 µM. The “Ratio IC50” value (A549 [8]) was over 10.
CC1(C)CCC(c2cc(C(=O)N3CCN(C(=O)c4cc(F)cc(N5CCNCC5)c4)CC3)ccc2O[C@H]2CCNC2)CC1 gave a Ki [1] of 70 µM.
Molecule Cl.Cl.O=C(c1cc(F)cc(N2CCNCC2)c1)N1CCN(C(=O)c2ccc(O[C@H]3CCNC3)c(C3CCCCC3)c2)CC1 has a selectivity ratio [2] of 3, an IC50 [3] of 26 µM and an IC50 (HEK293) of 130 µM. The selectivity ratio [4] was 3, the inhibition [5] was “Dose-dependent effect” and the Ki [9] was 39 µM. For the same molecule, the Ki [10] was 53 µM, the inhibition [11] was “inactive” and the IC50 (A549 [6]) was 300 µM. For the same molecule, the IC50 [1] was 5.6 µM, the IC50 [12] was 550 µM and the Ki [12] was 510 µM. The “Ratio IC50” value (A549 [7]) was over 10, the Ki [13] was 29 µM and the IC50 (SW480) was 22 µM. The “Ratio IC50” value (A549 [8]) was over 10.
Molecule CCC1CCC(c2cc(C(=O)N3CCN(C(=O)c4cc(F)cc(N5CCNCC5)c4)CC3)ccc2O[C@H]2CCNC2)CC1 (stereo partly specified) has a Ki [1] of 170 µM.
Work on O=C(c1cc(F)cc(N2CCNCC2)c1)N1CCN(C(=O)c2ccc(O[C@H]3CCNC3)c(-c3ccc(F)cc3)c2)CC1 yielded an IC50 (SW480) of 86 µM.
For O=C(Nc1ccc(OC2CCNC2)c(-c2ccc(F)cc2)c1)c1ccc(O[C@H]2CCNC2)c(-c2ccc(F)c(F)c2)c1 (stereo partly specified), the Ratio Ki (Homo sapiens) was 125 and the Ki [1] was 2.1 µM.
Molecule CC(C)c1cc2c(c(O)c1O)[C@@]1(C(=O)O)CCCC(C)(C)[C@@H]1CC2 [CARNOSIC ACID] has a Ki [1] of 5.3 µM.
In the case of O=C(c1cc(F)cc(N2CCNCC2)c1)N1CCN(C(=O)c2ccc(O[C@H]3CCNC3)c(C3CCC(F)(F)CC3)c2)CC1, the Ki [1] is reported as 45 µM.
